PGC1a Ac signal: raises PGC1a acetylation signal in U2OS cells | actives 0.21% (n = 350,000) | activation, % at 15.6 µM | U2OS PGC1a acetylation AlphaScreen, overnight;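 active = every replicate reaching activation of at least 50%, whatever the mean replicate activation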;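 also: hits raise the AlphaScreen acetylation signal above neutral controls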
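System – flag-PGC1a/GCN5 U2OS cells · Quantity – 7000 U2OS cells per well · Signal – AlphaScreen proximity luminescence, anti-acetyl-lysine antibody · Schedule – overnight compound treatment, 37 °C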
* = called active by the depositor. Only a selection was taken, and hits are over-represented in it overall.

SMILES	PGC1a Ac signal
CCOC(=O)C1=CC[C@@H](c2ccc([N+](=O)[O-])cc2)N(S(=O)(=O)c2ccc(C)cc2)[C@H]1c1ccccc1	56.6*
Oc1ccccc1/C=N/Nc1nc2ccccc2o1	-41.2
O=C(Oc1ccc[nH]c1=O)c1cc([N+](=O)[O-])cc([N+](=O)[O-])c1	-53.2
COc1cc(NC(=O)CCN2CCN(C)CC2)cc(OC)c1	-49.9
CC/C(CC(C)(C)c1ccccc1)=N\O	55.8*
CCn1c(=O)c2c(cnn2C)c2ccccc21	-30.1
CC12CC(c3ccccc3O1)N(C(=O)c1ccc(Br)o1)C(=O)N2c1ccccc1 (stereo not drawn)	-44.3
c1csc(CNc2ncnc3ccc(-c4ccoc4)cc23)c1	-50.4
O=[N+]([O-])c1ccc(N2CCN(CC3CCCCC3)CC2)cc1	63.2*
O=C(Nc1ccc(F)cc1)N[C@H]1C=C[C@H](CC(=O)N2CCCCC2)O[C@H]1CO	-42.8
Cc1cccc2cc(CN(Cc3ccc(F)cc3)Cc3nnnn3C3CCCC3)c(=O)[nH]c12	-52.8
CCOC(=O)c1c(NC(=O)c2c(Br)cnn2CC)sc(C)c1C	82.8*
CC[C@H](C)[C@H](NC(=O)c1ccc(Cl)cc1)C(=O)OCC(=O)c1ccc2c(c1)NC(=O)CO2	-40.0
Oc1ccc(Nc2nnc(-c3ccc(O)cc3)c3ccccc23)cc1	63.4*
O=C(c1ccco1)N1CCN(c2ncnc3scc(-c4cccs4)c23)CC1	-45.4
CCOC(=O)C(CC)(CC)C(=O)/C=C/c1ccc(Br)cc1	-56.7
COc1cccc(C(=O)CSc2nnc(CNS(=O)(=O)c3ccc(C)cc3)n2C)c1	-88.6
CCN1/C(=C/c2ccc3cccc(C)c3[n+]2CC)Sc2ccccc21	184.9*
Cc1cccc(S(=O)(=O)N(C)C[C@@H]2OCc3cn(nn3)CCCC(=O)N([C@H](C)CO)C[C@H]2C)c1	-51.7
CS(=O)(=O)N(CC(=O)N1CCN(c2ccccc2)CC1)c1cccc(Br)c1	-43.4
CC1CC(=O)c2c(cc3c(-c4c(O)cc(O)c5c(O)c6c(cc45)OC(C)CC6=O)c(O)cc(O)c3c2O)O1 (stereo not drawn)	-63.4
CC(C)C#Cc1cnc2c(c1)C(=O)N([C@H](C)CO)C[C@H](C)[C@H](CN(C)C(=O)CN1CCOCC1)O2	-57.7
CCSc1nnc(NC(=O)CSC2=NCCS2)s1	-94.3
CC(=O)OC[C@]12CC[C@H]3[C@@](C)(CC[C@H]4C(C)(C)CCC[C@]34C)[C@@H]1CC(C1=CC(=O)OC1O)O2 (stereo partly drawn)	-86.5
Cc1[nH]c2ccccc2c1C(=O)/C=C/c1ccccc1	-70.7
SMILES	PGC1a Ac signal
O=C1CCN(S(=O)(=O)c2ccc(Cl)cc2)N1	63.1*
CC(C)NC(=O)Nc1ccc2c(c1)C(=O)N([C@@H](C)CO)C[C@@H](C)[C@@H](CN(C)S(=O)(=O)c1ccccc1)OCCCC[C@H](C)O2	-105.0
C[C@@H]1CN([C@H](C)CO)C(=O)c2cc(C#Cc3cccc(F)c3)cnc2O[C@H]1CN(C)CC1CCCC1	58.1*
C[C@@H]1CN([C@@H](C)CO)C(=O)CCCn2cc(nn2)CO[C@H]1CN(C)C(=O)Cc1ccccc1	-56.4
CN(CC(=O)NCC1CCCO1)S(=O)(=O)c1cc(Cl)ccc1Cl (stereo not drawn)	-48.3
C[C@H]1CN([C@@H](C)CO)C(=O)c2cccc(NC(=O)C3CCCCC3)c2O[C@H]1CN(C)Cc1ccc(C(=O)Nc2ccccc2N)cc1	173.2*
CC(c1ccccc1)N1CCN(C(=O)CCl)CC1 (stereo not drawn)	-47.8
OC(c1ccc(Cl)cc1Cl)C(Cc1cccnc1)n1cncn1 (stereo not drawn)	59.5*
COc1ccccc1NC(=O)c1ccc(NC(=O)CNC(=O)c2ccc(OC)c(OC)c2)cc1	71.1*
O=C(Nc1ccc(F)cc1)N1CC(=O)N2[C@@H](CO)[C@H](c3ccc(Br)cc3)[C@@H]2C1	-55.0
C#CCN(C[C@@H]1[C@@H](OC(=O)NC2CCCC2)[C@@H](OC(=O)NC2CCCC2)Cn2c(=O)ccc(=O)n21)S(=O)(=O)c1ccc(C)cc1	110.8*
CC1CCN(S(=O)(=O)c2ccc(Oc3ccc([N+](=O)[O-])cc3)cc2)CC1	-53.9
COc1cc(C2C(C#N)=C(N)Oc3c2oc(CO)cc3=O)cc(OC)c1OC (stereo not drawn)	102.1*
C#CC(=O)N(c1cc(OC)ccc1OC)C(C(=O)NC1CCCC1)c1cccs1 (stereo not drawn)	-88.2
C[C@H](CO)N1C[C@H](C)[C@H](CN(C)S(=O)(=O)c2ccc(F)cc2)Oc2ncc(-c3cccc(C(=O)N(C)C)c3)cc2C1=O	-48.3
Cn1ncc2c(O/N=C(\N)c3ccc(C(C)(C)C)cc3)ncnc21	-95.9
CN(C)c1ccc(C=C2SC(=S)NC2=O)cc1	-51.2
COC(=O)c1ccc2c(c1)C(C)(C)C(/C=C/c1ccccc1O)=[N+]2C	51.8*
CC(=O)c1coc2c1cc(O)c1ccccc12	62.7*
S=c1[nH]nc(-c2ccco2)n1/N=C/C(Cl)=C/c1ccccc1	65.2*
C=CCOc1ccccc1CNc1ccc2[nH]c(=O)[nH]c2c1	-43.8
CC(=O)c1cccc(-c2ccnc3c2CC(C(=O)NCC2CC2)O3)c1 (stereo not drawn)	57.7*
CCOc1ccc(Nc2nc(NCc3ccco3)nc(N)c2[N+](=O)[O-])cc1	-72.4
OC(COc1ccc(CNCCc2ccc(C(F)(F)F)cc2)cc1)CN1CCCCC1 (stereo not drawn)	53.9*
O=C(N=Nc1c(O)[nH]c2ccccc12)c1cc(-c2cccs2)[nH]n1	-47.8
SMILES	PGC1a Ac signal
CO[C@@H]1CN(C)C(=O)c2cc(NS(=O)(=O)c3ccc(Cl)cc3)ccc2OC[C@H](C)N(C)C[C@H]1C	-60.1
CN(C)c1ccc(/C=C/c2ccc3c4ccccc4ccc3[n+]2-c2ccccc2)cc1	-43.5
COC(=O)c1cc(C(=O)N2CCN(c3cccc(Cl)c3)CC2)cc([N+](=O)[O-])c1	77.5*
N#Cc1cccc(C#N)c1NCC1CCCO1 (stereo not drawn)	-43.0
C[C@@H]1CN([C@@H](C)CO)C(=O)c2cc(NS(=O)(=O)c3ccc(F)cc3)ccc2O[C@@H]1CN(C)S(=O)(=O)c1ccc(Cl)cc1	-43.2
CC(C)C#Cc1ccc([C@@H]2[C@H](CO)N3C(=O)CN(C(=O)NC4CCCC4)C[C@@H]23)cc1	-107.1
Cn1nc(-c2ccccc2F)c2cc(C(=O)N3CCN(C(=O)c4ccco4)CC3)sc21	81.9*
CC(C)C(NC(=O)c1ccc(C(C)(C)C)cc1)C(=O)O (stereo not drawn)	-52.6
O=C(c1ccco1)N(Cc1ccc([N+](=O)[O-])cc1)c1ccc(Br)cc1	58.0*
COc1cccc(-c2ccc(C3[C@@H]4CN(S(=O)(=O)c5cccc(OC)c5)C[C@H]3N4)cc2)c1 (stereo partly drawn)	57.5*
CC(C(=O)OCn1nnc2ccccc2c1=O)N1C(=O)c2ccccc2C1=O (stereo not drawn)	-48.0
Cc1c(C(=O)Nc2ccc3c(c2)OCCO3)sc2nc(-c3ccccc3)cn12	61.9*
